In ChEMBL document CHEMBL3352193, “Synthesis of novel substituted purine derivatives and identification of the cell death mechanism” (Eur J Med Chem, 2015) one finds IC50, inhibition and Activity data, which are given here for 38 compounds.

The source made the active and inactive calls. The calls are words filed in the database; no cut-off is given here.

For assay [1], the system named is T47D. In words: Cytotoxicity against human T47D cells after 72 hrs by SRB assay. The class given is functional, cell-based. In general terms: In SRB staining, fixed cells bind dye roughly in proportion to their protein.
Assay [2] relates to Huh-7. The experiment in a line: Cytotoxicity against human HuH7 cells at 2.5 to 40 uM after 72 hrs by SRB assay. The class given is functional, cell-based. In a few lines:
(§1)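 SRB screen. Cells seeded at 2000–10,000/well and treated next day for 72 h with 40, 20, 10, 5 and 2.5 µM (DMSO under 1%). TCA fixation, 0.4% SRB staining, Tris solubilization, absorbance at 515 nm. Growth inhibition calculated relative to DMSO-only wells. IC50 derived from the five-concentration inhibition percentages.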

In assay [3] the test system is HCT-116. The experiment in a line: Cytotoxicity against human HCT116 cells at 2.5 to 40 uM after 72 hrs by SRB assay. The class given is functional, cell-based. Summed up:
as §1

The nature of assay [4]: Cytotoxicity against human HCT116 cells after 72 hrs by SRB assay. The assay is classed as functional, cell-based. To be noted: HCT-116, 72 h. Summed up:
as §1

The subject of assay [5] is T47D. The experiment in a line: Cytotoxicity against human T47D cells at 2.5 to 40 uM after 72 hrs by SRB assay. The class given is functional, cell-based. Summed up: as §1
Assay [6] can be described thus: Cytotoxicity against human HuH7 cells after 72 hrs by SRB assay. The class given is functional, cell-based. To be noted: Huh-7, 72 h. In a few lines: (§2)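 Sulforhodamine B assay. Cells seeded at 2000–10,000/well and treated the next day in triplicate with ten concentrations (DMSO vehicle, under 1% final) for 24, 48 or 72 h at 37 °C, 5% CO2. Fixed with ice-cold TCA for 1 h at 4 °C, stained with 0.4% SRB in 1% acetic acid, dye solubilized in 10 mM Tris base, A515 read. % inhibition = 100 × (1 − OD drug/OD DMSO). IC50 taken from dose–response curves.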

The test system of assay [7] is HepG2. In words: Cytotoxicity against human HepG2 cells after 72 hrs by SRB assay. The class given is functional, cell-based. To be noted: HepG2, 72 h. Summed up:
as §2

Assay [8] is described as follows: Cytotoxicity against human Hep3B cells after 72 hrs by SRB assay. The assay is classed as functional, cell-based, Hep 3B2. In a few lines: (§3)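 Liver cancer cell panel, SRB assay after 72 h exposure to ten concentrations (DMSO vehicle under 1%). TCA-fixed, SRB-stained, absorbance at 515 nm. Percent cell death calculated against DMSO-only wells, and IC50 read from dose–response curves.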

The subject of assay [9] is PLC. In words: Cytotoxicity against human PLC cells after 72 hrs by SRB assay. The class given is functional, cell-based. In a few lines: as §3
Assay [10] in a line: Cytotoxicity against human SKHEP1 cells after 72 hrs by SRB assay. The class given is functional, cell-based. Particulars: SK-HEP1, 72 h. In a few lines:
as §3

A short description of assay [11]: Cytotoxicity against human Mahlavu cells after 72 hrs by SRB assay. The class given is functional, cell-based. Summed up: as §2
Assay [12] can be described thus: Cytotoxicity against human FOCUS cells after 72 hrs by SRB assay. The class given is functional, cell-based. In a few lines: as §2
Assay [13] is described as follows: Cytotoxicity against human SNU182 cells after 72 hrs by SRB assay. The class given is functional, cell-based. To be noted: SNU-182, 72 h. In a few lines:
as §3

A short description of assay [14]: Cytotoxicity against human SNU475 cells after 72 hrs by SRB assay. Particulars: Homo sapiens, SNU-475, 72 h; read-out: IC50. The assay is classed as functional, cell-based, SNU-475. Summed up: as §3
For assay [15], the system named is Huh-7. The experiment in a line: Cytotoxicity against human HuH7 cells assessed as condensed apoptotic nuclei after 72 hrs by Hoechst […] staining-based fluorescence microscopy. The class given is functional, cell-based.
The test system of assay [16] is FOCUS. The experiment in a line: Cytotoxicity against human FOCUS cells assessed as condensed apoptotic nuclei after 72 hrs by Hoechst […] staining-based fluorescence microscopy. The class given is functional, cell-based.
Assay [17] relates to Mahlavu. The experiment in a line: Induction of apoptosis in human Mahlavu cells assessed as PARP cleavage at IC50 after 72 hrs by Western blotting analysis. The class given is functional, cell-based.
For assay [18], the system named is Mahlavu. In words: Induction of […] in human Mahlavu cells assessed as PARP cleavage at IC50 after 72 hrs by Western blotting analysis. The class given is functional, cell-based. (In general: Immunoblotting shows a protein as a band on a membrane.)
In assay [19] the test system is Mahlavu. In words: Induction of apoptosis in human Mahlavu cells assessed as Bcl2 expression at IC50 after 72 hrs by Western blotting analysis. The assay is classed as functional, cell-based.
Assay [20] deals with Mahlavu. In words: Induction of apoptosis in human Mahlavu cells assessed as total cytochrome c level at IC50 after 72 hrs by Western blotting analysis. The class given is functional, cell-based.
In assay [21] the test system is Huh-7. The experiment in a line: Reduction in intrinsic cellular ATP consumption in human HuH7 cells at IC50 after 24 hrs by bioluminescence assay. The class given is functional, cell-based. In a few lines: (§4)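 Cells treated for 24 h, with staurosporine as positive control and DMSO-only controls. 20 µg lysate protein in kinase buffer (40 mM Tris-HCl pH 7.6, 20 mM MgCl2, 0.1 mg/ml BSA), no exogenous ATP added. Luciferase ATP-detection reagent added, 10 min in the dark at room temperature, then luminescence read. Higher signal taken as reduced ATP consumption.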

The test system of assay [22] is Mahlavu. The experiment in a line: Reduction in intrinsic cellular ATP consumption in human Mahlavu cells at IC50 after 24 hrs by bioluminescence assay. The class given is functional, cell-based. In a few lines:
as §4

The IC50 is the concentration at which inhibition is half-maximal. For the compound `CCOC(=O)Cn1cnc2c(NCc3ccc(Cl)cc3Cl)ncnc21`, the IC50 in assay [1] is 99.9 µM. Further, the inhibition result in [2] and in assay [3] was “inactive” throughout.

With `COc1ccc(CNc2ncnc3[nH]cnc23)cc1`, in assay [4], the IC50 came to 86.6 µM. The inhibition entry in assay [2] and in [5] was “inactive” throughout.

Regarding `Clc1ccc(CNc2ncnc3[nH]cnc23)c(Cl)c1`, in [1], half-maximal inhibition (IC50) required 147 µM. For the same compound, the inhibition result in [2] and in assay [3] was “inactive” in each case.

For the compound `CCNCCNCCn1cnc2c(N)ncnc21`, the inhibition entry in assay [2], in [3] and in assay [5] was “inactive” in each case.

Regarding `COc1ccc(CNc2ncnc3c2ncn3S(=O)(=O)c2ccc(C)cc2)cc1`, the inhibition entry in [2], in [3] and in assay [5] was “inactive” throughout.

In the case of `Nc1ncnc2c1ncn2CCN1CCN(CCN2CCOCC2)CC1`, the inhibition entry in assay [2], in assay [3] and in [5] was “inactive” in each case.

On to `Nc1ncnc2c1ncn2CCNCCN1CCCC1`, for which the inhibition entry in assay [2], in assay [3] and in [5] was “inactive” in each case.

`CCOC(=O)Cn1cnc2c(NCc3cccc(C(F)(F)F)c3)ncnc21` displayed an IC50 in [4] of more than 200 µM. In addition, the inhibition entry in [2] and in assay [5] was “inactive” each time.

On to `CC1CCN(c2ncnc3[nH]cnc23)CC1`, for which the inhibition entry in assay [2], in [3] and in assay [5] was “inactive” each time.

`CN(C)CCNCCn1cnc2c(N)ncnc21`: the inhibition entry in assay [2], in assay [3] and in [5] was “inactive” in each case.

Regarding `Fc1ccc(CNc2ncnc3[nH]cnc23)c(F)c1`, the inhibition result in assay [2], in [3] and in [5] was “inactive” in each case.

Turning to `OCCNc1ncnc2[nH]cnc12`, the inhibition entry in assay [2], in assay [3] and in assay [5] was “inactive” throughout.

Turning to `O=c1[nH]cc(F)c(=O)[nH]1` [FLUOROURACIL], the IC50 in assay [4] is 6 µM; in assay [1], 7.9 µM.

Regarding `Cc1ccc(S(=O)(=O)n2cnc3c(NCCC4C=CCCC4)ncnc32)cc1` (centres undefined), the figures for the IC50 in [6], in assay [4] and in assay [1] were 9.4 µM, 8.7 µM and 34.5 µM, respectively.

Take `Nc1nc(Cl)nc2c1ncn2[C@H]1C[C@H](O)[C@@H](CO)O1` [CLADRIBINE]: the IC50 in [6] was 1.8 µM; in assay [4] it was 0.3 µM; in assay [1] it was 0.7 µM.

Consider `Cc1ccc(S(=O)(=O)n2cnc3c(Cl)ncnc32)cc1`, for which the IC50 in assay [6] was determined as 20.8 µM; in assay [4] it was 22.8 µM; in [1], 13.9 µM.

As for `Nc1ncnc2c1ncn2CCN1CCN(CCO)CC1`, the inhibition result in assay [2], in assay [3] and in assay [5] was “inactive” each time.

Turning to `Cc1ccc(S(=O)(=O)n2cnc3c(NC4CC4)ncnc32)cc1`, the inhibition result in [2], in assay [3] and in assay [5] was “inactive” throughout.

`Nc1ncnc2c1ncn2CCNCCN1CCOCC1`: the inhibition entry in assay [2], in assay [3] and in assay [5] was “inactive” each time.

As to `Cc1ccc(S(=O)(=O)n2cnc3c(N4CCC(C)CC4)ncnc32)cc1`, the results for the IC50 in [6], in assay [4] and in assay [1] were 17.8 µM, 14.6 µM and 22.5 µM, respectively.

For the compound `Nc1nc(F)nc2c1ncn2[C@@H]1O[C@H](CO)[C@@H](O)[C@@H]1O` [FLUDARABINE], the IC50 in assay [6] was 60.1 µM; in [4], 6.6 µM; in assay [1] it was 46.2 µM.

Regarding `CC(C)NCCNCCn1cnc2c(N)ncnc21`, the inhibition entry in [2], in assay [3] and in assay [5] was “inactive” in each case.

For `CN1CCN(NCCn2cnc3c(N)ncnc32)CC1`, the inhibition entry in [2], in assay [3] and in assay [5] was “inactive” each time.

Turning to `Cc1ccc(S(=O)(=O)n2cnc3c(NCc4ccc(Cl)cc4Cl)ncnc32)cc1`, the IC50 in assay [6] amounted to 26.9 µM; in assay [4] it was 28.1 µM; in assay [1], 47.6 µM.

`Cc1ccc(S(=O)(=O)n2cnc3c(NCc4ccc(F)cc4F)ncnc32)cc1` had an IC50 in assay [1] of 116 µM. Moreover, the inhibition entry in assay [2] and in assay [3] was “inactive” throughout.

`C1=CC(CCNc2ncnc3[nH]cnc23)CCC1` (centres undefined): the IC50 turned out to be 14.2 µM in assay [6], 12.9 µM in assay [4] and 40.3 µM in [1].

For the compound `CCOC(=O)Cn1cnc2c(N3CCN(c4ccc(C(F)(F)F)cc4)CC3)ncnc21`, the IC50 in assay [6] is 53.3 µM; in assay [4], 72.4 µM. Moreover, the inhibition result in [5] was “inactive”.

On to `OC[C@H]1O[C@@H](n2cnc3c2N=CNC[C@H]3O)C[C@@H]1O`, for which the inhibition entry in assay [2], in assay [3] and in assay [5] was “inactive” each time.

As to `CC1CCN(c2ncnc3c2ncn3C2CCCC2)CC1`, the values for the IC50 in assay [6], in assay [4] and in [1] were 17.4 µM, 16.6 µM and 21 µM, respectively.

With `Nc1ncnc2c1ncn2CCNCCNc1ccccc1`, the inhibition entry in assay [2], in assay [3] and in assay [5] was “inactive” each time.

Consider `Cc1ccc(S(=O)(=O)n2cnc3c(N4CCN(c5ccc(C(F)(F)F)cc5)CC4)ncnc32)cc1`, for which the IC50 was 1.4 µM in assay [6]; 4.5 µM in assay [4]; 42.7 µM in assay [1]; 1200 nM in assay [7]; 2900 nM in assay [8]; 3.7 µM in assay [9]. Besides, the concentration for half-maximal inhibition (IC50) is 1700 nM in assay [10]; 1000 nM in assay [11]; 1000 nM in assay [12]; 8.4 µM in assay [13]; 5.4 µM in [14]. Besides, the outcome in [15], in assay [16], in assay [21] and in [22] was Active. For the same compound, the outcome in [17], in assay [18], in assay [19] and in assay [20] was inactive.

Consider `FC(F)(F)c1cccc(CNc2ncnc3[nH]cnc23)c1`, for which the results for the IC50 in assay [6] and in assay [4] were 68.3 µM and 102 µM, respectively. Further, in [5], the inhibition entry was “inactive”.

In the case of `O=CN1CCN(c2ncnc3[nH]cnc23)CC1`, the inhibition result in [2], in [3] and in assay [5] was “inactive” each time.

For the compound `CCOC(=O)Cn1cnc2c(N3CCN(CCO)CC3)ncnc21`, the inhibition entry in [2], in assay [3] and in [5] was “inactive” throughout.

For the compound `OCCN1CCN(c2[nH]cnc3ncnc2-3)CC1`, the inhibition entry in [2], in assay [3] and in assay [5] was “inactive” throughout.

Take `c1nc(NC2CC2)c2nc[nH]c2n1`: the inhibition result in assay [2], in assay [3] and in assay [5] was “inactive” throughout.

Consider `c1ccc(NCCNc2ncnc3[nH]cnc23)cc1`, for which the 50% inhibitory concentration (IC50) in assay [4] was found to be 132 µM. The inhibition result in assay [2] and in assay [5] was “inactive” throughout.

For `c1ccc(CN2CCC(Nc3ncnc4[nH]cnc34)CC2)cc1`, the inhibition result in assay [2], in assay [3] and in assay [5] was “inactive” in each case.
